The target of data set [1] is T1, Nitric oxide synthase, inducible (Mus musculus) (UniProt P29477).
T1 sequence (whole entry): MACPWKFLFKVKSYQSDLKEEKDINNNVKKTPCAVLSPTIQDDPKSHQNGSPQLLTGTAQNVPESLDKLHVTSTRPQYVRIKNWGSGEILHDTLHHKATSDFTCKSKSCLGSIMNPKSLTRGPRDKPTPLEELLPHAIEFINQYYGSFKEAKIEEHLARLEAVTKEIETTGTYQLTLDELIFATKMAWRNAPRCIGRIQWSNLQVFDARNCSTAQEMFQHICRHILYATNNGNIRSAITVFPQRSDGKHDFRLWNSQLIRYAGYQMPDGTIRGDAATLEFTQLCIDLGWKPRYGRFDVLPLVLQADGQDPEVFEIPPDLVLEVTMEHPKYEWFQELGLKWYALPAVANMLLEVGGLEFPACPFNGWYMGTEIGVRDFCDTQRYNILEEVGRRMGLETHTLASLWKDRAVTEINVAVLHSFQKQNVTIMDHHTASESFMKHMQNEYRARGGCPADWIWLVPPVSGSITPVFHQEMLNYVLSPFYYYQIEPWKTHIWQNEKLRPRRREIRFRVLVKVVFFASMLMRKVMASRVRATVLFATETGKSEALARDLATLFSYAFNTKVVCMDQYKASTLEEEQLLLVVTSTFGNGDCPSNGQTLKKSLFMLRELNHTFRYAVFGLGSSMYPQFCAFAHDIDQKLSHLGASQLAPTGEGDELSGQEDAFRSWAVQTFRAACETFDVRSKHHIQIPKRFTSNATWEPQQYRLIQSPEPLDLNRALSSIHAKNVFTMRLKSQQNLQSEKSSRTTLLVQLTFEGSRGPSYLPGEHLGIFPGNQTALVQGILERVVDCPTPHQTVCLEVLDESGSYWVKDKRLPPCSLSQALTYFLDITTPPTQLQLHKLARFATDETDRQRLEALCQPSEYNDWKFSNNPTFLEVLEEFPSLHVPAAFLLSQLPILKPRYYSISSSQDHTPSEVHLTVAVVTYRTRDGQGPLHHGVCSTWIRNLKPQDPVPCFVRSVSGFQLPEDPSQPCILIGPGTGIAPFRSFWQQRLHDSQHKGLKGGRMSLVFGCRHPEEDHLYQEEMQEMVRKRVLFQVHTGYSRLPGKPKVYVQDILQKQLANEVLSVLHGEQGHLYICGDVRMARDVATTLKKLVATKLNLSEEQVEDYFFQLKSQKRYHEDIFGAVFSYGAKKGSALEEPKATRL
The data set can be described thus: Inhibition of mouse iNOS expressed in insect Sf9 cells assessed as residual activity at 100 uM by Griess assay relative to control. The method in brief: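 Murine iNOS produced in Sf9 insect cells. Buffer: 50 mM triethanolamine pH 7.5, 1 mM CHAPS, 10 mM 2-mercaptoethanol, 0.5 mM EDTA. Additions: 1 mM Mg2+, 5 µM FAD, 5 µM FMN, 0.5 mM NADPH, 10 µM H4B, 10 µg/ml CaM, 1 mM L-arginine. Compound at 100 µM final, 37 °C for 20 min. NADPH removed with LDH/pyruvate, then Griess read at 543 nm. Values are % of 1% DMSO control, 5 experiments.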
(The Griess reaction detects nitrite, a stable product of nitric oxide.)

For data set [2], the target named is T2, Nitric oxide synthase 3 (Bos taurus) (UniProt P29473).
T2 sequence (whole entry): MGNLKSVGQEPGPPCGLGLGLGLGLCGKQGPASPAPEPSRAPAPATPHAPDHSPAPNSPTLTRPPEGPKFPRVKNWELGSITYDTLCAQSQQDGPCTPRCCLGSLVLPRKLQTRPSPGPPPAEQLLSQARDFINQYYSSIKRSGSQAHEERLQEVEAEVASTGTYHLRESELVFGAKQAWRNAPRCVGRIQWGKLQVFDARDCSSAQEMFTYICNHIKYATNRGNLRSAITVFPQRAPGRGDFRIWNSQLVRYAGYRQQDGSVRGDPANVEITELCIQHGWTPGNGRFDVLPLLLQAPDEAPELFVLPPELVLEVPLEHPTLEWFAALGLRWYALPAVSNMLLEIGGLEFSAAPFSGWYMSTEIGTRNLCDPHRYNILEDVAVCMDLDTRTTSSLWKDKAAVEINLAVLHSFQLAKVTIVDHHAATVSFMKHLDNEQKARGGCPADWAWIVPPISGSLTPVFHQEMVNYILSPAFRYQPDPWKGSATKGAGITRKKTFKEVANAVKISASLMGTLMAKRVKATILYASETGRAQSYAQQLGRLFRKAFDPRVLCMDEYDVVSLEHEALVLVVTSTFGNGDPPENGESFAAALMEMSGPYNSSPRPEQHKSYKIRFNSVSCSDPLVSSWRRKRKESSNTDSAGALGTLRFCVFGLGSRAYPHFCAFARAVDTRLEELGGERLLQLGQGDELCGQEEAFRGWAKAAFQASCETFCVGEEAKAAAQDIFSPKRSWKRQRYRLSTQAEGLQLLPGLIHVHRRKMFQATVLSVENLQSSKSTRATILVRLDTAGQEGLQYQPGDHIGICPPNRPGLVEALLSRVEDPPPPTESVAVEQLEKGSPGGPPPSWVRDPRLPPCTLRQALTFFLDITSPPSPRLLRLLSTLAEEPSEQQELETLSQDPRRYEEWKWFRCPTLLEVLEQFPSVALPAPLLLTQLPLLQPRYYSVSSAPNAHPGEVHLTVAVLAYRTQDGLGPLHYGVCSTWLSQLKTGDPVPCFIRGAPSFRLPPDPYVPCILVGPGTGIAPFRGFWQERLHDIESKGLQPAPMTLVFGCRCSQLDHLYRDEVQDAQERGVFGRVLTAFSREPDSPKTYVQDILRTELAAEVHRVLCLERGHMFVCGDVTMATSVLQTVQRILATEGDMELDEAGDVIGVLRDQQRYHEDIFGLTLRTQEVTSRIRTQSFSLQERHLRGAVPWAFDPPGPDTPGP
Put plainly: Inhibition of bovine eNOS expressed in insect Sf9 cells assessed as residual activity at 100 uM by Griess assay relative to control. The method in brief: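 Bovine eNOS from Sf9 cells. Reaction: triethanolamine buffer pH 7.5, 0.5 mM Ca2+, 10 µg/ml CaM, 10 µM H4B, FAD, FMN, 0.5 mM NADPH, 1 mM L-arginine, with 100 µM compound, 20 min at 37 °C. After NADPH removal by LDH/pyruvate, nitrite measured by Griess at 543 nm. Expressed as % residual activity versus 1% DMSO control, 5 experiments.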

The nature of data set [3]: Lipophilicity, log D at pH 7.4 by HPLC method. The conditions noted are these: buffer.
The target in data set [4] is T1, Nitric oxide synthase, inducible (Mus musculus). The data set can be described thus: Inhibition of mouse recombinant iNOS expressed in Escherichia coli assessed as conversion of [gamma-14C]L-arginine to [14C]L-citrulline at 100 uM by radioactive assay relative to control. Also on record: scale not given: the % may be the effect or the level left. The method in brief:
(§1)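 Purified enzymes: rat nNOS from S. cerevisiae, murine iNOS and bovine eNOS from E. coli. Reaction 5 min at 37 °C in 50 mM Hepes pH 7.4 with DTT, 1 mM NADPH, H4B, FAD, FMN, [14C]L-arginine (2.5 µM L-arginine) and 100 µM compound in 1% DMSO. nNOS/eNOS also got 1 mM CaCl2 and CaM, which iNOS lacked. [14C]citrulline isolated on Dowex and counted by scintillation; % of DMSO control, n=3.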

Data set [5] has as its target T2, Nitric oxide synthase 3 (Bos taurus). Put plainly: Inhibition of bovine recombinant eNOS expressed in Escherichia coli assessed as conversion of [gamma-14C]L-arginine to [14C]L-citrulline at 100 uM by radioactive assay relative to control. Also on record: scale not given: the % may be the effect or the level left. The method in brief:
as §1

The subject of data set [6] is RAW264.7. Put plainly: Cytotoxicity against mouse RAW264.7 cells at 100 uM. Type of data set: cell-based. The conditions noted are these: raw264.7, 100 µM.
The target in data set [7] is Nitric oxide synthase 1 (Rattus norvegicus) (UniProt P29476). The data set can be described thus: Inhibition of rat recombinant nNOS expressed in Saccharomyces cerevisiae assessed as conversion of [gamma-14C]L-arginine to [14C]L-citrulline at 100 uM by radioactive assay relative to control. Also on record: scale not given: the % may be the effect or the level left. The method in brief:
as §1

The target of data set [8] is T1, Nitric oxide synthase, inducible (Mus musculus). Put plainly: Inhibition of mouse recombinant iNOS expressed in Escherichia coli assessed as NADPH consumption at 100 uM after 2 mins by spectrophotometry. The method in brief: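 Murine iNOS from E. coli (15–50 nM final) in 50 mM Hepes pH 7.4 with 5 mM DTT, 100 µM CaCl2, 200 µM NADPH, 10 µM H4B, 100 µM L-arginine and 100 µM compound. Cofactors and compound preincubated 2 min at 37 °C, enzyme added, and A340 followed for 3 min (ε 6.2 mM-1 cm-1). Given as % of 1% DMSO control NADPH oxidase rate.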

Data set [9] has the same target. Put plainly: Inhibition of iNOS in LPS and IFN-gamma-stimulated mouse RAW264.7 cells assessed as inhibition of nitrite accumulation at 100 uM after 15 hrs by Griess assay. The class given is cell-based. The method in brief: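 RAW 264.7 macrophages seeded at 100,000 cells/well in RPMI 1640 with 5% FCS and grown 24 h. Stimulated with 40 U/ml γ-IFN and 50 ng/ml LPS, with compound at 100 µM in 1% DMSO, for 15 h at 37 °C. Supernatant nitrite measured with Griess reagent at 550 nm against an NaNO2 calibration; 6–8 determinations.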

Structures are written as SMILES.

Nitric oxide synthase 1 (Rattus norvegicus), sequence (P29476 whole entry): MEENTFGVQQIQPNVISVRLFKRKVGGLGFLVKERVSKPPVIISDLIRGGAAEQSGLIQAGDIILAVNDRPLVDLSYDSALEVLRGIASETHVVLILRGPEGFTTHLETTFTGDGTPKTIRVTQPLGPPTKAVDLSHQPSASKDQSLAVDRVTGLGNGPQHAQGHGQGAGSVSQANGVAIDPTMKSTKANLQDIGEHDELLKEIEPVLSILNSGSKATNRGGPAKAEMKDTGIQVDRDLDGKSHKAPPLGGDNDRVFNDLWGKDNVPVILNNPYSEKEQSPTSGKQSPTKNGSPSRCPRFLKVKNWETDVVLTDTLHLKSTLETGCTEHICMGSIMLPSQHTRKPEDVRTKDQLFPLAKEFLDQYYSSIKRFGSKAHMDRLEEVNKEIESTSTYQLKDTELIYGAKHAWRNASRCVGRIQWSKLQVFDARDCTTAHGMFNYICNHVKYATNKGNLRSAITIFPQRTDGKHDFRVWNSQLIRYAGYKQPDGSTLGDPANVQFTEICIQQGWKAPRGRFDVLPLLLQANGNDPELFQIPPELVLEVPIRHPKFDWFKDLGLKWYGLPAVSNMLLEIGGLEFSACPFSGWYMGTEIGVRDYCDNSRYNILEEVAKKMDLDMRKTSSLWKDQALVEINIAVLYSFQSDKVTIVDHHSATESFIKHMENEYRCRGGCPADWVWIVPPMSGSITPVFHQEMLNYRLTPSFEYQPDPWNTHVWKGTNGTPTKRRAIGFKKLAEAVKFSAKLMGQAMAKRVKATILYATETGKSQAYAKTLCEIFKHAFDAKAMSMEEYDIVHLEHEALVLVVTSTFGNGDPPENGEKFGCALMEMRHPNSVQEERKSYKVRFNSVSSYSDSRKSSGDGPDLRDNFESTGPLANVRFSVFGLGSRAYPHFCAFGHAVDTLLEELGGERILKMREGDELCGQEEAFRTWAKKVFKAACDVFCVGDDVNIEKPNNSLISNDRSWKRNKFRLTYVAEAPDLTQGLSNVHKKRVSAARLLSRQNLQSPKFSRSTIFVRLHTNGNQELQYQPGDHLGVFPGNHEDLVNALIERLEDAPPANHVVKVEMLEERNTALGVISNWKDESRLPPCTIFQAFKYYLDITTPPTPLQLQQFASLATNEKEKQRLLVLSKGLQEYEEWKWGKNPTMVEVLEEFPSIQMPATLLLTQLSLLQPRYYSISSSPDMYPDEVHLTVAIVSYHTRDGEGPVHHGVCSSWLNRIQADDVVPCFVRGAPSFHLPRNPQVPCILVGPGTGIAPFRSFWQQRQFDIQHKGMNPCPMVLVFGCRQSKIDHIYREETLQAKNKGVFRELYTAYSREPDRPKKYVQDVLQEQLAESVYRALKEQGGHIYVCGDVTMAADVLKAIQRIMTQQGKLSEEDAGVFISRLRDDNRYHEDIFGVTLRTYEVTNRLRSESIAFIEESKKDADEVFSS

`CC1=CC=CC2=NCC(C(=O)c3ccccc3)CN12` (stereo not given): the Activity in [1] came to 104%; in data set [2] it was 93%. Moreover, the logD (usually lipophilicity at a set pH, counting ionised and neutral species) in [3] is 1.5.
With `CC1=CC=CN2CC(C(=O)c3ccc(C)cc3)CN=C12` (stereo not given), the Activity in data set [1] stood at 100%; in data set [2], 93%. In data set [3], the logD is 1.6.
Take `COc1ccc(C(=O)C2CN=C3C(C)=CC=CN3C2)cc1OC` (stereo not given): the Activity was 102% in data set [1]; 96% in data set [4]; 95% in data set [2]; 94% in [5]; “Non-toxic” in data set [6]; 48% in data set [7]. In addition, the Remaining NADPH oxidation rate (% of DMSO control) in data set [8] amounted to 89%. The inhibition (commonly the change of the read-out against control, counted positive when it falls) in [9] was determined as 67%.
For the compound `COc1ccc(C(=O)C2CN=C3C=CC=CN3C2)cc1OC` (stereo not given), the Activity was 123% in data set [1] and 91% in data set [2]. The compound further came in with a logD in data set [3] of 1.4.
Turning to `Cc1ccc(C(=O)C2CN=C3C=CC=CN3C2)cc1.[O-][Cl+3]([O-])([O-])O` (stereo not given), the Activity in data set [1] was 86%; in data set [4], 100%; in [2], 94%; in data set [5], 100%; in [6], “Non-toxic”; in data set [7] it was 92%. Also, the Remaining NADPH oxidation rate (% of DMSO control) in data set [8] was 91%. Further, the inhibition in data set [9] worked out at 60%.

The values are drawn from ChEMBL document CHEMBL1152488, “Synthesis and evaluation of pyrido[1,2-a]pyrimidines as inhibitors of nitric oxide synthases” (Eur J Med Chem, 2009).
